# Key:
# [1] = system: Plasmodium falciparum; experiment: Antimalarial activity against chloroquine-sensitive Plasmodium falciparum 3D7A infected in type A rhesus-positive human erythrocytes assessed as [3H]hypoxanthine incorporation after 48 hrs by scintillation counting; format: functional, organism-based
# Method in brief: (§1)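 Modified semiautomated microdilution: compounds dissolved in DMSO, diluted in RPMI 1640 with 10% v/v human plasma, serial 1:2 dilutions in triplicate. Infected erythrocytes at 3% hematocrit, 0.25−0.55% parasitemia. [3H]hypoxanthine at 12.5−16 μCi/mL final. Incubated 48 h, 37 °C, in 5% O2/3% CO2/92% N2. Harvested on fiberglass strips, scintillation counted. IC50 by nonlinear regression of concentration−response curves.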
# [2] = system: Plasmodium falciparum; experiment: Ratio of IC50 for azithromycin to compound IC50 for chloroquine-resistant Plasmodium falciparum W2 infected in type A rhesus-positive human erythrocytes assessed as [3H]hypoxanthine incorporation after 48 hrs by scintillation counting; format: functional
# [3] = Selectivity ratio of IC50 for human HepG2 cells to IC50 for chloroquine-sensitive Plasmodium falciparum 3D7A; conditions: HepG2 cells versus Plasmodium falciparum 3D7A
# [4] = system: Streptococcus pyogenes; experiment: Antibacterial activity against Streptococcus pyogenes isolate 3565 by broth microdilution method; format: functional
# Method in brief: (§2)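 Standard broth microdilution MIC against macrolide-sensitive strains. For streptococci, 5% horse serum replaced lysed horse blood in the broth, and inocula were grown on Columbia agar with 5% sheep blood. S. aureus was grown on Mueller–Hinton agar.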
# [5] = system: Plasmodium falciparum; experiment: Ratio of IC50 for azithromycin to compound IC50 for chloroquine-sensitive Plasmodium falciparum 3D7A infected in type A rhesus-positive human erythrocytes assessed as [3H]hypoxanthine incorporation after 48 hrs by scintillation counting; format: functional
# [6] = system: Streptococcus pneumoniae; experiment: Antibacterial activity against Streptococcus pneumoniae isolate SP030 by broth microdilution method; format: functional; method in brief: as §2
# [7] = system: Plasmodium falciparum; experiment: Antimalarial activity against chloroquine-resistant Plasmodium falciparum W2 infected in type A rhesus-positive human erythrocytes assessed as [3H]hypoxanthine incorporation after 48 hrs by scintillation counting; format: functional, organism-based; method in brief: as §1
# [8] = Selectivity ratio of IC50 for human HepG2 cells to IC50 for chloroquine-sensitive Plasmodium falciparum 3D7A; format: ADME, cell-based; conditions: HepG2 cells versus Plasmodium falciparum 3D7A, read-out: Ratio IC50
# Method in brief: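 Selectivity is the HepG2 IC50 divided by the P. falciparum IC50. For HepG2, 50000 cells per well in RPMI 1640 with 10% FBS were exposed to 1:2 serial dilutions for 24 h at 37 °C, 5% CO2. MTS was added for 2 h and absorbance read at 490 nm. Parasite IC50 came from the 48 h [3H]hypoxanthine assay.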
# [9] = system: Staphylococcus aureus; experiment: Antibacterial activity against Staphylococcus aureus ATCC 13709 by broth microdilution method; format: functional; method in brief: as §2
# [10] = Aqueous solubility of the compound at pH 4; format: physicochemical
# [11] = system: HepG2; experiment: Cytotoxicity against human HepG2 cells after 24 hrs by MTS assay; format: cell-based; conditions: HepG2, 24 h
# Method in brief: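 Hep G2 cells were kept in RPMI 1640 with 10% FBS at 37 °C and 5% CO2. Wells held 50000 cells and received 1:2 serial dilutions of compound (DMSO stock diluted in medium) for 24 h. MTS reagent was then added for 2 h, absorbance was read at 490 nm, and IC50 was taken from response curves.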
SMILES,IC50 [1] [nM],Ratio IC50 [2],selectivity ratio [3],MIC [4] [µg/mL],Ratio IC50 [5],MIC [6] [µg/mL],IC50 [7] [nM],selectivity ratio [8],MIC [9] [µg/mL],solubility [10] [µg/mL],IC50 [11] [nM]
CC[C@H]1OC(=O)[C@H](C)[C@@H](O[C@H]2C[C@@](C)(OC)[C@@H](O)[C@H](C)O2)[C@H](C)[C@@H](O[C@@H]2O[C@H](C)C[C@H](N(C)C)[C@H]2OCCCNC(=O)CNc2ccnc3cc(Cl)ccc23)[C@](C)(O)C[C@@H](C)CN(C)[C@H](C)[C@@H](O)[C@]1(C)O,14,3,132,> 64,3,> 64,9,132,> 64,> 10000,28000
CC[C@H]1OC(=O)[C@H](C)[C@@H](O[C@H]2C[C@@](C)(OC)[C@@H](O)[C@H](C)O2)[C@H](C)[C@@H](O[C@@H]2O[C@H](C)C[C@H](N(C)C)[C@H]2OCCCNC(=O)CNc2ccnc3ccccc23)[C@](C)(O)C[C@@H](C)CN(C)[C@H](C)[C@@H](O)[C@]1(C)O,119,3,132,> 64,3,> 64,68,132,> 64,> 10000,> 100000
CC[C@H]1OC(=O)[C@H](C)[C@@H](O)[C@H](C)[C@@H](O[C@@H]2O[C@H](C)C[C@H](N(C)C)[C@H]2OCCCNC(=O)CNc2ccnc3cc(Cl)ccc23)[C@](C)(O)C[C@@H](C)CN(C)[C@H](C)[C@@H](O)[C@]1(C)O,138,3,132,> 64,3,> 64,84,132,> 64,> 10000,> 100000
CC[C@H]1OC(=O)[C@H](C)[C@@H](O)[C@H](C)[C@@H](O[C@@H]2O[C@H](C)C[C@H](N(C)C)[C@H]2OCCCNC(=O)CNc2ccnc3ccccc23)[C@](C)(O)C[C@@H](C)CN(C)[C@H](C)[C@@H](O)[C@]1(C)O,1660,3,132,–,3,–,815,132,–,> 10000,–
CC[C@H]1OC(=O)[C@H](C)[C@@H](O[C@H]2C[C@@](C)(OC)[C@@H](O)[C@H](C)O2)[C@H](C)[C@@H](O[C@@H]2O[C@H](C)C[C@H](N(C)C)[C@H]2OCCCNC(=O)CCCNc2ccnc3cc(Cl)ccc23)[C@](C)(O)C[C@@H](C)CN(C)[C@H](C)[C@@H](O)[C@]1(C)O,29,3,132,> 64,3,> 64,19,132,> 64,> 10000,50000
CC[C@H]1OC(=O)[C@H](C)[C@@H](O[C@H]2C[C@@](C)(OC)[C@@H](O)[C@H](C)O2)[C@H](C)[C@@H](O[C@@H]2O[C@H](C)C[C@H](N(C)C)[C@H]2OCCCNC(=O)CCCNc2ccnc3ccccc23)[C@](C)(O)C[C@@H](C)CN(C)[C@H](C)[C@@H](O)[C@]1(C)O,220,3,132,> 64,3,> 64,135,132,> 64,> 10000,> 100000
CC[C@H]1OC(=O)[C@H](C)[C@@H](O)[C@H](C)[C@@H](O[C@@H]2O[C@H](C)C[C@H](N(C)C)[C@H]2OCCCNC(=O)CCCNc2ccnc3cc(Cl)ccc23)[C@](C)(O)C[C@@H](C)CN(C)[C@H](C)[C@@H](O)[C@]1(C)O,402,3,132,> 64,3,> 64,224,132,> 64,> 10000,75000
CC[C@H]1OC(=O)[C@H](C)[C@@H](O[C@H]2C[C@@](C)(OC)[C@@H](O)[C@H](C)O2)[C@H](C)[C@@H](O[C@@H]2O[C@H](C)C[C@H](N(C)C)[C@H]2OCCCNc2ccnc3cc(Cl)ccc23)[C@](C)(O)C[C@@H](C)CN(C)[C@H](C)[C@@H](O)[C@]1(C)O,21,3,132,64,3,64,10,132,> 64,> 10000,45000
CC[C@H]1OC(=O)[C@H](C)[C@@H](O[C@H]2C[C@@](C)(OC)[C@@H](O)[C@H](C)O2)[C@H](C)[C@@H](O[C@@H]2O[C@H](C)C[C@H](N(C)C)[C@H]2OCCCNc2ccnc3ccccc23)[C@](C)(O)C[C@@H](C)CN(C)[C@H](C)[C@@H](O)[C@]1(C)O,64,3,132,32,3,32,35,132,16,> 10000,80000
CC[C@H]1OC(=O)[C@H](C)[C@@H](O)[C@H](C)[C@@H](O[C@@H]2O[C@H](C)C[C@H](N(C)C)[C@H]2OCCCNc2ccnc3cc(Cl)ccc23)[C@](C)(O)C[C@@H](C)CN(C)[C@H](C)[C@@H](O)[C@]1(C)O,37,3,132,> 64,3,> 64,25,132,> 64,> 10000,83000
CC[C@H]1OC(=O)[C@H](C)[C@@H](O[C@H]2C[C@@](C)(OC)[C@@H](O)[C@H](C)O2)[C@H](C)[C@@H](O[C@@H]2O[C@H](C)C[C@H](N(C)C)[C@H]2OCCC(=O)NCCNc2ccnc3cc(Cl)ccc23)[C@](C)(O)C[C@@H](C)CN(C)[C@H](C)[C@@H](O)[C@]1(C)O,18,3,132,64,3,64,13,132,64,> 10000,18000
CC[C@H]1OC(=O)[C@H](C)[C@@H](O[C@H]2C[C@@](C)(OC)[C@@H](O)[C@H](C)O2)[C@H](C)[C@@H](O[C@@H]2O[C@H](C)C[C@H](N(C)C)[C@H]2OCCCNCc2ccnc3ccccc23)[C@](C)(O)C[C@@H](C)CN(C)[C@H](C)[C@@H](O)[C@]1(C)O,141,3,132,> 64,3,> 64,78,132,> 64,> 10000,45000
CC[C@H]1OC(=O)[C@H](C)[C@@H](O)[C@H](C)[C@@H](O[C@@H]2O[C@H](C)C[C@H](N(C)C)[C@H]2OCCCN(C)Cc2cnc3ccccc3c2)[C@](C)(O)C[C@@H](C)CN(C)[C@H](C)[C@@H](O)[C@]1(C)O,1290,3,–,> 64,3,> 64,311,–,> 64,> 10000,> 100000
CC[C@H]1OC(=O)[C@H](C)[C@@H](O)[C@H](C)[C@@H](O[C@@H]2O[C@H](C)C[C@H](N(C)C)[C@H]2OCCCNCc2cnc3ccccc3c2)[C@](C)(O)C[C@@H](C)CN(C)[C@H](C)[C@@H](O)[C@]1(C)O,1370,3,–,> 64,3,> 64,286,–,> 64,> 10000,> 100000
CC[C@H]1OC(=O)[C@H](C)[C@@H](O[C@H]2C[C@@](C)(OC)[C@@H](O)[C@H](C)O2)[C@H](C)[C@@H](O[C@@H]2O[C@H](C)C[C@H](N(C)C)[C@H]2O)[C@](C)(O)C[C@@H](C)CN(C)[C@H](C)[C@@H](O)[C@]1(C)O [AZITHROMYCIN],–,–,132,≤ 0.125,–,≤ 0.125,–,132,0.5,–,–
CCN(CC)CCCC(C)Nc1ccnc2cc(Cl)ccc12 (centres undefined) [CHLOROQUINE],–,–,–,> 64,–,> 64,–,–,> 64,–,–
